Results on 16 compounds are retold here after ChEMBL document CHEMBL4814059, “Redefining the Histone Deacetylase Inhibitor Pharmacophore: High Potency with No Zinc Cofactor Interaction” (ACS Med Chem Lett, 2021).

The target of data set [1] is Histone deacetylase 2 (Homo sapiens, UniProt Q92769). Briefly: Inhibition of recombinant human C-terminal FLAG-tagged HDAC2 expressed in human HEK293F cells using Fluor-de-lys substrate as substrate incubated for 3 hrs followed by substrate addition and measured after 60 mins by fluorescence based assay.
Chain of Histone deacetylase 2 (Q92769 whole entry, the tested form may be a part): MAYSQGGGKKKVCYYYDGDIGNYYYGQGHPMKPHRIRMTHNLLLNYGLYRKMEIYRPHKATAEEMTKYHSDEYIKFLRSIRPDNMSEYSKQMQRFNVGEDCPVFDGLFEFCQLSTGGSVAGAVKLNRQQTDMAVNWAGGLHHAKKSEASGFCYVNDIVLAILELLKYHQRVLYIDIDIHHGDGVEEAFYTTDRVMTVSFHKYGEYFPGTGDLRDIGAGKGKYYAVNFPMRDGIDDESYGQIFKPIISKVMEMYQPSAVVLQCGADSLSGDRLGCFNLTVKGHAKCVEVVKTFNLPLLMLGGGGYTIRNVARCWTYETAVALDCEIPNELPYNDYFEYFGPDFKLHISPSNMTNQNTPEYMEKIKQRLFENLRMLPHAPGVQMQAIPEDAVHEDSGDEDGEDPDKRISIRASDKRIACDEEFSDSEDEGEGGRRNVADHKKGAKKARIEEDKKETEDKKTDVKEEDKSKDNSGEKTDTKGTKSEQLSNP
Data set [2] has as its target T1, Histone deacetylase 3 (Homo sapiens, UniProt O15379). Briefly: Inhibition of recombinant human FLAG-tagged HDAC3 expressed in human HEK293F cells co-expressing His6-tagged SMRT (1 to 899 residues) using Fluor-de-lys substrate as substrate incubated for 3 hrs followed by substrate addition and measured after 60 mins by fluorescence based assay.
The nature of data set [3]: Fraction unbound in rat plasma. In kind it is ADME, cell-free.
The target of data set [4] is T1, Histone deacetylase 3. Briefly: Inhibition of recombinant human FLAG-tagged HDAC3 expressed in human HEK293F cells co-expressing His6-tagged SMRT (1 to 899 residues) assessed as fast-on/fast-off kinetics inhibition using Fluor-de-lys substrate as substrate by fluorescence based analysis.
Data set [5] in a line: Half life in Wistar Han rat. It is filed as ADME. Particulars: in vivo.
The target of data set [6] is Cytochrome P450 2C9 (Homo sapiens, UniProt P11712). Briefly: Inhibition of CYP2C9 in human liver microsomes assessed as reduction in 4'-hydroxy diclofenac level using diclofenac as substrate incubated for 10 mins by LC-MS/MS analysis. In kind it is ADME.
Chain of Cytochrome P450 2C9 (P11712 whole entry): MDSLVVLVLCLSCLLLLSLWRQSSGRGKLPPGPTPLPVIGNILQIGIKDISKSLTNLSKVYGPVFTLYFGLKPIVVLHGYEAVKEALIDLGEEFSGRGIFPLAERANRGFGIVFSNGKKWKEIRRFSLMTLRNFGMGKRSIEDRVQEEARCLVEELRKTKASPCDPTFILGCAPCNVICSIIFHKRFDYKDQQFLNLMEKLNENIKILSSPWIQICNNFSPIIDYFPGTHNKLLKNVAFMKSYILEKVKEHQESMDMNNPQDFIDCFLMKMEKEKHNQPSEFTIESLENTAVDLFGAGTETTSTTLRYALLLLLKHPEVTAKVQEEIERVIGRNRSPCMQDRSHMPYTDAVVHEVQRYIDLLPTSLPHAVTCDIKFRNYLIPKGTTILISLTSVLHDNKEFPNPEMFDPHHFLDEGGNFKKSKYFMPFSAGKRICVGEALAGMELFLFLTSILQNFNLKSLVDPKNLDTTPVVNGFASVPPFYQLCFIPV
Data set [7] can be described thus: Genotoxicity in Salmonella typhimurium TA100 in presence of liver S9 fraction by Ames test. In kind it is toxicity, subcellular. The settings on record: salmonella enterica subsp. enterica serovar typhimurium. In outline:
(§1)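 Exploratory, non-GLP Ames mutagenicity test run on a 3-strain panel.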

Data set [8] has as its target T2, Class 1 histone deacetylase (Homo sapiens, UniProt Q13547+O15379+Q92769+Q9BY41). Briefly: Inhibition of class 1 HDAC in quiescent human primary T-cell model of VSV-G pseudotyped HIV-1 latency assessed as reactivation of HIV latency incubated for 24 hrs in presence of 10% FBS by NanoGlo luciferase assay. In kind it is tissue-based.
Data set [9] addresses T3, Nuclear receptor subfamily 1 group I member 2 (Homo sapiens, UniProt O75469).
T3 sequence (O75469 whole entry): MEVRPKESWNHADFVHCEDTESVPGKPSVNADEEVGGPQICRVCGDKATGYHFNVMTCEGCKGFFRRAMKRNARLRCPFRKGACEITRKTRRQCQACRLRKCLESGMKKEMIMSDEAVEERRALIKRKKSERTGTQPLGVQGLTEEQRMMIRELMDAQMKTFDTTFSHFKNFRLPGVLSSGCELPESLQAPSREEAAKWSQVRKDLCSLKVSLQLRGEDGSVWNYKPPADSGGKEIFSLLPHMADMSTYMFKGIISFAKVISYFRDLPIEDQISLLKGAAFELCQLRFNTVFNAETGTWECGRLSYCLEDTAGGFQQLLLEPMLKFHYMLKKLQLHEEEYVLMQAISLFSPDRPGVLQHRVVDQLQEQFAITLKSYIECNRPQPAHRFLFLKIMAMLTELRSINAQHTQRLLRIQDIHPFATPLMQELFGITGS
Briefly: Activation of PXR (unknown origin) expressed in human DPX2 cells co-expressing luciferase gene under control of CYP3A4 promoter assessed as induction of CYP3A4 transcriptional activity incubated for overnight by luminescence based analysis. It is filed as ADME, cell-based.

Data set [10] is described as follows: Plasma clearance in Wistar Han rat. It is filed as ADME.
The target of data set [11] is T2, Class 1 histone deacetylase. In kind it is tissue-based. The settings on record: 2c4.
The nature of data set [12]: Genotoxicity in Salmonella typhimurium TA1535 in presence of liver S9 fraction by Ames test. The settings on record: salmonella enterica subsp. enterica serovar typhimurium. It is filed as toxicity, subcellular. Summed up: as §1
The target of data set [13] is T1, Histone deacetylase 3. Briefly: Inhibition of recombinant human FLAG-tagged HDAC3 expressed in human HEK293F cells co-expressing His6-tagged SMRT (1 to 899 residues) assessed as rapid dissociation inhibition using Fluor-de-lys substrate as substrate measured after compound dilution by jump dilution based analysis.
A short description of data set [14]: Genotoxicity in Salmonella typhimurium TA98 in presence of liver S9 fraction by Ames test. In kind it is toxicity, subcellular. Particulars: salmonella enterica subsp. enterica serovar typhimurium. Summed up:
as §1

Data set [15] has as its target 5-hydroxytryptamine receptor 2B (Homo sapiens, UniProt P41595). Briefly: Inhibition of human 5HT2B receptor. Summed up: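 Off-target selectivity screen of 115 receptor, enzyme and transporter binding and biochemical assays. Compound tested in duplicate at 10 μM.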
For data set [16], the target named is T2, Class 1 histone deacetylase. Briefly: Inhibition of class 1 HDAC in human Jurkat 2C4 model of HIV latency assessed as reactivation of HIV latency incubated for 18 to 24 hrs in presence of 5% heat inactivated NHS by Steady-Glo luciferase assay. It is filed as tissue-based.
For data set [17] the target is unchanged. Briefly: Ratio of IC50 for inhibition of class 1 HDAC in human Jurkat 2C4 model of HIV latency in presence of 5% heat inactivated NHS to IC50 for inhibition of class 1 HDAC in human Jurkat 2C4 model of HIV latency in presence of 0.1% heat inactivated NHS by Steady-Glo luciferase assay. Summed up: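 Latent HIV luciferase-reporter Jurkat cells were treated with compound and latency reversal was read as increased luminescence. […] Values are means of at least two measurements.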

Data set [18] can be described thus: Oral bioavailability in Wistar Han rat. It is filed as ADME, organism-based. The settings on record: in vivo.
Data set [19] deals with Histone deacetylase 1 (Homo sapiens, UniProt Q13547). Briefly: Inhibition of recombinant human C-terminal FLAG-tagged HDAC1 expressed in human HEK293F cells using Fluor-de-lys substrate as substrate incubated for 3 hrs followed by substrate addition and measured after 60 mins by fluorescence based assay.
Chain of Histone deacetylase 1 (Q13547 whole entry): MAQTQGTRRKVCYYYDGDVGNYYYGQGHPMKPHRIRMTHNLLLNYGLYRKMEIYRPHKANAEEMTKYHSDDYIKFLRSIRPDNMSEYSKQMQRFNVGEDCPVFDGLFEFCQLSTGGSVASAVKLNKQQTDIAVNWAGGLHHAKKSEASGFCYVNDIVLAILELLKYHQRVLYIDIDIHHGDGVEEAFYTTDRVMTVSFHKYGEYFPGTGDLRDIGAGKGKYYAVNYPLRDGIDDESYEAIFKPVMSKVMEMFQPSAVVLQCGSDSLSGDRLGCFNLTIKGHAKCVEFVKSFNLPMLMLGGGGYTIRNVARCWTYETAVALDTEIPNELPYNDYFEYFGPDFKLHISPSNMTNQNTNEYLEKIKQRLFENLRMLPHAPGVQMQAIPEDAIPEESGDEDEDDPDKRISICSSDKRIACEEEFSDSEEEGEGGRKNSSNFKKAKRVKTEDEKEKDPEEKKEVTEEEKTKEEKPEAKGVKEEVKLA

Activity calls are given as the source filed them. The rule behind the calls is not given here.

T1 sequence (O15379 whole entry, the tested form may be a part): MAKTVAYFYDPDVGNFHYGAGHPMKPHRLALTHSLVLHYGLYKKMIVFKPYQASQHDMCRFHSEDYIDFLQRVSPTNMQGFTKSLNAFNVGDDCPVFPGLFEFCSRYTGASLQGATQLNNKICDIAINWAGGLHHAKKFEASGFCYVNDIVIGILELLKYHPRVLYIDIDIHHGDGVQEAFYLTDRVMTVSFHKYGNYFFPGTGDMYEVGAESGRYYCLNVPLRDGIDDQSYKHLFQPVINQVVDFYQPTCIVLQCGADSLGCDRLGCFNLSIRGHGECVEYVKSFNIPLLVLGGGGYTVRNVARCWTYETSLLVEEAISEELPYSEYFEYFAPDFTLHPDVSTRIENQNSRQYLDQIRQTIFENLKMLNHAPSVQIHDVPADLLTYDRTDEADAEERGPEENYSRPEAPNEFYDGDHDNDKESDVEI
Chain of 5-hydroxytryptamine receptor 2B (P41595 whole entry): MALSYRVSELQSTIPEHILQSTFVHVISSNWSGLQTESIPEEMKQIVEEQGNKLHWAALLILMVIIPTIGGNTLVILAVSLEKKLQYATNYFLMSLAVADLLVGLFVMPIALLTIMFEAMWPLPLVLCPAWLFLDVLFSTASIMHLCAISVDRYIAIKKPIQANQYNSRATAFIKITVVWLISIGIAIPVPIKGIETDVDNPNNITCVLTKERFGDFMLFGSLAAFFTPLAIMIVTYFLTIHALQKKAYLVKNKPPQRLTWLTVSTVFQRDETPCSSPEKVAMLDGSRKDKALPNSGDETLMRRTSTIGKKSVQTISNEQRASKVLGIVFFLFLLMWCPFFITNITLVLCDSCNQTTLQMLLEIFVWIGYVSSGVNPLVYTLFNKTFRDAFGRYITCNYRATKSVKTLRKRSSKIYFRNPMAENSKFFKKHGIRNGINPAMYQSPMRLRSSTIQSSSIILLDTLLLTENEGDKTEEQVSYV
T2 sequence (O15379 whole entry, looked up): as the sequence (O15379 whole entry, the tested form may be a part) above
T2 sequence (Q13547 whole entry, looked up): as the sequence (Q13547 whole entry) above
T2 sequence (Q92769 whole entry, looked up): as the sequence (Q92769 whole entry, the tested form may be a part) above
T2 sequence (Q9BY41 whole entry, looked up): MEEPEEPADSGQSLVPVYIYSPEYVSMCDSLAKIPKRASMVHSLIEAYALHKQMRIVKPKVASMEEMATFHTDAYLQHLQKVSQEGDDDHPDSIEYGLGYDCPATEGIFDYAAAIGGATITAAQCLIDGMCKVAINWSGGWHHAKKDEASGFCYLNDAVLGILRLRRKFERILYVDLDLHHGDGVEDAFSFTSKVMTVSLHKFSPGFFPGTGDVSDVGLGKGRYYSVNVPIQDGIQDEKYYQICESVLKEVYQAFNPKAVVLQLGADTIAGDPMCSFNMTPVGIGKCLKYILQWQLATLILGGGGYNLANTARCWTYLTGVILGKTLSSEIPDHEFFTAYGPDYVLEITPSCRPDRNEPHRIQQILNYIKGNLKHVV

Consider `COc1nc2ccccc2cc1-c1cnc(CNC(=O)C2CN(C)C2)[nH]1`, for which the IC50 in data set [1] was more than 50000 nM; in data set [2], 15000 nM.

`O=C(CCCCCCC(=O)Nc1ccccc1)NO` [VORINOSTAT] registered a Fu in [3] of 0.75.

Consider `CCCC[C@H](NC(=O)[C@H](C)c1c(C)[nH]c2ccc(O)cc12)c1ncc(-c2cc3ccccc3nc2OC)[nH]1`, for which the inhibition entry in data set [4] and in data set [13] was “Active” in each case. In [5], this compound had a half-life of 1.2 h. In [3], this compound gave a Fu of 0.0006. The IC50 in [6] was 2500 nM; in data set [1], 87 nM; in [8] it was 2100 nM; in [11], 240 nM; in data set [2], 55.2 nM; in data set [15], less than 1000 nM. The values for the 50% inhibitory concentration (IC50) in [16] and in data set [19] were 3200 nM and 37 nM, respectively. The Activity entry in [7], in [12] and in [14] was “Non-Toxic” in each case. Also, the EC50 in data set [9] came out at 1900 nM. In data set [10], this compound yielded a clearance of 25 mL/min/kg. Besides, in data set [17], the Ratio IC50 was 10. For the same compound, in [18], the F came to 26%.

For the compound `CC[C@H](NC(=O)C1CN(C)C1)c1ncc(-c2cc3ccccc3nc2OC)[nH]1`, the IC50 was more than 50000 nM in [1], more than 40000 nM in data set [11], 28000 nM in data set [2] and 23000 nM in data set [19].

On to `CCCC[C@H](NC(=O)Cc1c[nH]c2ccc(OC)cc12)c1ncc(-c2cc3ccccc3nc2OC)[nH]1`, for which the IC50 in data set [6] came to 1600 nM; in [1] it was 500 nM; in data set [11], 860 nM; in [2] it was 360 nM; in data set [19], 250 nM. In [9], the EC50 was found to be 2500 nM.

In data set [3], `CCC(=O)CCCCC[C@H](NC(=O)C1CN(C)C1)c1ncc(-c2cc3ccccc3nc2OC)[nH]1` came in with a Fu of 0.0574.

Turning to `O=C(/C=C/c1cccc(S(=O)(=O)Nc2ccccc2)c1)NO` [BELINOSTAT], the Fu in [3] is 0.138.

For `CCCCC[C@H](NC(=O)C1CN(C)C1)c1ncc(-c2cc3ccccc3nc2OC)[nH]1`, the IC50 is more than 17000 nM in data set [1], more than 40000 nM in data set [11], 3500 nM in data set [2] and 4700 nM in data set [19].

For the compound `CCCCCCCC[C@H](NC(=O)C1CN(C)C1)c1ncc(-c2cc3ccccc3nc2OC)[nH]1`, the IC50 was more than 50000 nM in [1], more than 40000 nM in data set [11], 5200 nM in data set [2] and 18000 nM in [19].

`CCCC[C@H](NC(=O)[C@H](CN)c1c(C)[nH]c2ccc(OC)cc12)c1ncc(-c2cc3ccccc3nc2OC)[nH]1` had a Fu in [3] of less than 0.0001.

In turn, `CCCC[C@H](NC(=O)[C@H](CN)c1c(C)[nH]c2ccc(O)cc12)c1ncc(-c2cc3ccccc3nc2OC)[nH]1` registered a Fu in [3] of less than 0.0001. Also, the half-maximal inhibitory concentration (IC50) was more than 50000 nM in data set [6]; 5 nM in data set [1]; 4500 nM in [8]; 1300 nM in data set [11]; 4.7 nM in data set [2]; 7400 nM in [16]. In data set [19], the IC50 came to 2 nM. Further, the EC50 in data set [9] is more than 30000 nM.

`CCCC[C@H](NC(=O)C1CN(C)C1)c1ncc(-c2cc3ccccc3nc2OC)[nH]1`: the inhibition entry in data set [4] and in [13] was “Active” in each case. Also, the IC50 in data set [6] was 50000 nM; in data set [1], 750 nM; in data set [11] it was 17000 nM; in [2] it was 160 nM; in data set [19] it was 280 nM. For the same compound, the Activity entry in [7], in data set [12] and in [14] was “Non-Toxic” each time. Also, in data set [9], the EC50 was more than 30000 nM.

With `COc1nc2ccccc2cc1-c1cnc([C@H](C)NC(=O)C2CN(C)C2)[nH]1`, the IC50 is more than 50000 nM in [1], more than 40000 nM in [11], more than 50000 nM in data set [2] and more than 50000 nM in [19].

Take `CCC[C@H](NC(=O)C1CN(C)C1)c1ncc(-c2cc3ccccc3nc2OC)[nH]1`: the IC50 in data set [1] was 3400 nM; in data set [11], 11000 nM; in data set [2], 300 nM; in data set [19] it was 390 nM.

As to `CCCC[C@H](NC(=O)[C@H](C)c1c(C)[nH]c2ccc(OC)cc12)c1ncc(-c2cc3ccccc3nc2OC)[nH]1`, the IC50 was 2900 nM in data set [6]; 120 nM in data set [1]; 300 nM in data set [11]; 210 nM in data set [2]; 47 nM in data set [19]. For the same compound, in data set [9], the EC50 amounted to 2900 nM.

In the case of `CCCC[C@H](NC(=O)Cc1c[nH]c2ccccc12)c1ncc(-c2cc3ccccc3nc2OC)[nH]1`, the IC50 in data set [6] came out at 3400 nM; in [1] it was 2700 nM; in data set [11] it was 40000 nM; in [2], 340 nM; in data set [19], 770 nM. Also, the EC50 in data set [9] was 4400 nM.
